According to publication PMC9200134 (Chemical Science, 2022):

Experiments:
[1] = reference value, aerated CD3OD; cited from earlier work
[2] = system: lung (A549) cancer cell line; assay: SRB cytotoxicity assay in 2D monolayers, dark vs green light; type: cell-based, human; conditions: read-out: EC50 (cell growth inhibition); A549 2D, dark (0 J cm^−2)
Outline: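 Cells were given test compound for 24 h. They were then irradiated (520 nm, 15 min, 21 mW cm−2, 19 J cm−2) or kept dark, and incubated a further 48 h. Cells were fixed in 10% TCA for 48 h at 4 °C and stained with 0.6% SRB. Absorbance was averaged over triplicate wells and viability taken relative to untreated wells. There were three biological replicates from different passages.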

[3] = at 3.3 μM; cited from earlier work
[4] = system: wild type zebrafish embryos; conditions: intravenous or retro-orbital injection, embryo type not stated; cited from earlier work

For `[Ru+2].c1ccc(-c2ccccn2)nc1.c1ccc(-c2ccccn2)nc1.c1ccc(-c2ccccn2)nc1` [[Ru(bpy)3]^2+], the “1O2 generation quantum yield Φ^refΔ” value [1] is listed as 0.73.
In the case of `N.N.[Cl][Pt][Cl]` [Cisplatin], the EC50 [2] is given as 3000 nM and the “Platinum content in the nucleus” value [3] is given as 0.6 ng Pt/10^6 cells.
For `Cc1ccnc(-c2cc(C)ccn2)c1.Cc1ccnc(-c2cc(C)ccn2)c1.[Cl-].[Cl-].[Ru+2].c1csc(-c2ccc(-c3ccc(-c4nc5c6cccnc6c6ncccc6c5[nH]4)s3)s2)c1` [TLD-1433], the “MTD in zebrafish embryo” value [4] is listed as 4.6 mM.
